Assay [1] has as its target T1, Tyrosine-protein phosphatase non-receptor type 1 (Homo sapiens, UniProt P18031).
T1 sequence (P18031 whole entry): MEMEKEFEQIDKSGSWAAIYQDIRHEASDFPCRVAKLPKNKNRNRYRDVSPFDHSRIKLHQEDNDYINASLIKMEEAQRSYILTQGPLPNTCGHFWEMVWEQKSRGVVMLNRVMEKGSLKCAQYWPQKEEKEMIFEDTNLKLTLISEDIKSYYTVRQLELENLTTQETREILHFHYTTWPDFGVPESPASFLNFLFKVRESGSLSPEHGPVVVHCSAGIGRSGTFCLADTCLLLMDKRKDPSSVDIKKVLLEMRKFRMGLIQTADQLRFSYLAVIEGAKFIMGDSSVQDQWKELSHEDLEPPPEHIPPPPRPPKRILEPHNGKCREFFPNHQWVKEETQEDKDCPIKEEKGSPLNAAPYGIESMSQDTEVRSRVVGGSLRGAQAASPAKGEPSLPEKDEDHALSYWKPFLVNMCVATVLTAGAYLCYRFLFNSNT
The assay can be described thus: Inhibition of PTP1B. In short, it runs like this: (§1)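 Enzymes expressed in E. coli and purified: native PTP1B at 2.1 µg/mL, SHP-1 catalytic domain at 5 µg/mL. Buffer 100 mM Hepes, 5 mM EDTA, pH 7.0, 37 °C. Enzyme preincubated 10 min with inhibitor in DMSO, then 2 mM pNPP (final) added. Reaction 3 min, quenched with NaOH, p-nitrophenol read at 405 nm. IC50 taken over a range of inhibitor concentrations.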

The target of assay [2] is T2, Tyrosine-protein phosphatase non-receptor type 2 (Homo sapiens, UniProt P17706).
T2 sequence (P17706 whole entry): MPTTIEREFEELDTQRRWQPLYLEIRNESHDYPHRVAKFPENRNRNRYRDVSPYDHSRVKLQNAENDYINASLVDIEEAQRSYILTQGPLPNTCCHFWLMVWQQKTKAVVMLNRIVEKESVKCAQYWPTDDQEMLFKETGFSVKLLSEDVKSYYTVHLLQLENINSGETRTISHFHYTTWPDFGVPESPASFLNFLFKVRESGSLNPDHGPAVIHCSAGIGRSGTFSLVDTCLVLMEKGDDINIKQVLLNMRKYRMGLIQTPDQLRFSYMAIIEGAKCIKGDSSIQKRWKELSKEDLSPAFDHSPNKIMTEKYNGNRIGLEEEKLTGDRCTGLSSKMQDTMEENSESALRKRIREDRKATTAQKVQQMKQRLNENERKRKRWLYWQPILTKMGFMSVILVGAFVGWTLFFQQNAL
The assay can be described thus: Inhibition of TC-PTP. In short, it runs like this: (§2)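 Commercial LAR-D1 (membrane-proximal catalytic domain) and TC-PTP, each at 33 U/mL. Run at 37 °C in 100 mM Hepes, 5 mM EDTA, pH 7.0. Inhibitor in DMSO preincubated 10 min before 2 mM pNPP (final) added. After 3 min, quenched with NaOH and A405 read. IC50 from a range of inhibitor concentrations.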

Assay [3] has as its target T3, Tyrosine-protein phosphatase 1 (Saccharomyces cerevisiae S288c, UniProt P25044).
T3 sequence (P25044 whole entry): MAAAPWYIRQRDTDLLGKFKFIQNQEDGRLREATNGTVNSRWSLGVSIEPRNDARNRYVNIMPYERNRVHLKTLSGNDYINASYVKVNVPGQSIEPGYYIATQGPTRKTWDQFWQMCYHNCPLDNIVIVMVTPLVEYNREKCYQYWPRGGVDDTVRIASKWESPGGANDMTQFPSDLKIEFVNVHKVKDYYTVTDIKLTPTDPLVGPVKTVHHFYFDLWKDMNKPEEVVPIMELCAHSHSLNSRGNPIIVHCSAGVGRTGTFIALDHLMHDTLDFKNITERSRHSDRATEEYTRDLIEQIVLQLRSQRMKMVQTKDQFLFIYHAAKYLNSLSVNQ
Nature of the assay: Inhibition of yeast PTP1. In short, it runs like this:
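Yeast PTPase YPTP1 at 30 ng/mL. pNPP hydrolysis at 37 °C, pH 7.0 Hepes/EDTA buffer, 10 min inhibitor preincubation, 2 mM pNPP final, 3 min reaction, NaOH stop, A405. IC50 derived from activity across inhibitor concentrations.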

Assay [4] in a line: Inhibition of LAR-D1. Also on record: species or system Homo sapiens. A digest of the protocol:
as §2

In assay [5] the target is Tyrosine-protein phosphatase non-receptor type 6 (Homo sapiens, UniProt P29350). The assay can be described thus: Inhibition of SHP-1 catalytic domain. A digest of the protocol: as §1
Assay [6] deals with Mus musculus. Nature of the assay: Effect on liver weight in HFD-fed C57BL/6J Jms Slc DIO mouse at 5 g/kg of diet after 28 days. The format is functional. A digest of the protocol:
(§3)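 Male C57BL/6J Jms Slc mice (4 weeks old, 17–19 g), acclimatized 1 week on LFD, then HFD for 8 weeks to induce obesity. Next 4 weeks on powdered HFD with compound kneaded in at 5 g/kg diet (0.5% w/w), dissolved with 2 equiv NaOH in water. Vehicle diet was kneaded with the same volume of water. n = 9/group, LFD lean control n = 8. Body weight recorded every other day. Means ± SEM.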

The subject of assay [7] is Mus musculus. Nature of the assay: Effect on total cholesterol in HFD-fed C57BL/6J Jms Slc DIO mouse plasma at 5 g/kg of diet after 28 days. The format is functional. A digest of the protocol: (§4)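 DIO mice (HFD 8 weeks, then drug in powdered HFD at 5 g/kg diet for 4 weeks) fasted 8 h at the end. Secobarbital 40 mg/kg ip, cardiac-puncture blood into EDTA, plasma spun at 5000g, 10 min, 4 °C and frozen. Enzymatic colour kits, 37 °C. Glucose: 5 min, A505. TG and cholesterol: 5 min, A600. NEFA: 20 min, A550. Means ± SEM, n = 8–9.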

Assay [8] has as its system Mus musculus. The assay can be described thus: Effect on nonesterified fatty acid level in HFD-fed C57BL/6J Jms Slc DIO mouse plasma at 5 g/kg of diet after 28 days. Format: functional. In short, it runs like this: as §4
In assay [9] the test system is Mus musculus. Nature of the assay: Effect on triglyceride level in HFD-fed C57BL/6J Jms Slc DIO mouse plasma at 5 g/kg of diet after 28 days. Format: functional. In short, it runs like this:
as §4

The test system of assay [10] is Mus musculus. The assay can be described thus: Effect on glucose level in HFD-fed C57BL/6J Jms Slc DIO mouse plasma at 5 g/kg of diet after 28 days. The format is functional. In short, it runs like this: as §4
The test system of assay [11] is Mus musculus. Nature of the assay: Effect on adipose retroperitoneal tissue weight in HFD-fed C57BL/6J Jms Slc DIO mouse at 5 g/kg of diet after 28 days. The format is functional. A digest of the protocol: as §3
Assay [12] concerns Mus musculus. Nature of the assay: Effect on body weight in HFD-fed C57BL/6J Jms Slc DIO mouse at 5 g/kg of diet after 28 days. The format is functional. In short, it runs like this:
as §3

Assay [13] relates to Mus musculus. The assay can be described thus: Effect on adipose epididymal tissue weight in HFD-fed C57BL/6J Jms Slc DIO mouse at 5 g/kg of diet after 28 days. Format: functional. A digest of the protocol: as §3

Sequence of Tyrosine-protein phosphatase non-receptor type 6 (P29350 whole entry, the tested form may be a part): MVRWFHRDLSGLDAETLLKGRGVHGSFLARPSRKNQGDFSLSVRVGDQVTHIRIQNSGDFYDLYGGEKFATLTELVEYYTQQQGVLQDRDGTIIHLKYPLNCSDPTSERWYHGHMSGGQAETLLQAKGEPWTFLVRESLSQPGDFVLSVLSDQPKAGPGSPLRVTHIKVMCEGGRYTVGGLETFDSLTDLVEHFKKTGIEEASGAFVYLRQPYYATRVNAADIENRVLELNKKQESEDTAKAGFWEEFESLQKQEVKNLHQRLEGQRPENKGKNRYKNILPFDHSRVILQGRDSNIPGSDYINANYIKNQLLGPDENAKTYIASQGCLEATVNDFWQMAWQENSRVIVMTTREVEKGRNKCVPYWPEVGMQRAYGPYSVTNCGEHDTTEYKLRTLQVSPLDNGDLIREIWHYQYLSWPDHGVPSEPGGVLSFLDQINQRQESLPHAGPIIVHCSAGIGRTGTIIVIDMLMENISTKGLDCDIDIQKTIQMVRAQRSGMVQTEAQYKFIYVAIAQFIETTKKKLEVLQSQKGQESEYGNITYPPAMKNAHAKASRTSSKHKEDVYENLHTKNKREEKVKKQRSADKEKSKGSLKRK

Regarding `O=C(O)c1cc(-c2ccccc2)cc(Cc2ccccc2)c1O`, in assay [1], the IC50 (as a rule, the concentration that inhibits the measured activity by half) was determined as 57 µM. For the molecule `O=C(O)c1cc(Cc2ccccc2)cc(-c2ccccc2)c1O`, the IC50 is 540 µM in assay [2]; 271 µM in [3]; over 2000 µM in assay [4]; 129 µM in assay [5]; 65 µM in assay [1]. `O=C(O)c1cc(Cc2ccccc2)ccc1O` gave an IC50 in [1] of 1180 µM. That is a millimolar value. On the same count and under the same terms, as for `O=C(O)c1cccc(Br)c1O`, the figure is over 1000 µM. As for `O=C(O)c1cccc(-c2ccccc2)c1O`, the midpoint of inhibition in assay [1], the IC50, lay at 859 µM.

`O=C(O)c1cc(Cc2ccccc2)cc(Cc2ccccc2)c1O` had an IC50 in assay [1] of 91 µM. `O=C(O)c1cc(Br)cc(Cc2cc(Br)cc(C(=O)O)c2O)c1O` had an IC50 in assay [1] of 149 µM. In turn, `O=C(O)c1ccc2ccccc2c1O` [CARBOXYNAPHTHOL] came in with an IC50 in assay [1] of 850 µM.

`O=C(O)Cc1cc(O)c(CC(=O)O)cc1O` came in with an IC50 in assay [1] of over 1000 µM. Turning to `O=C(O)c1cc2ccccc2cc1O`, the IC50 in assay [1] is over 1000 µM. On the same count and under the same terms, for `O=C(O)c1cc(Cc2ccccc2)cc(Br)c1O` the value was 153 µM; for `O=C(O)c1cc(-c2ccco2)cc(Cc2cc(-c3ccco3)cc(C(=O)O)c2O)c1O`, 67 µM. As to `O=C(O)c1cc(F)ccc1O`, in assay [1], the IC50 is over 1000 µM. Take `O=C(O)c1cc(Cc2cc(C(=O)O)c(O)c(-c3ccccc3)c2)cc(-c2ccccc2)c1O`: the Activity in the assay on Mus musculus [6] stood at 1.03 g; with Mus musculus [7], 129 mg/dL; with Mus musculus [8] it was 0.24 mEq/L; in the assay on Mus musculus [9] it was 42 mg/dL; with Mus musculus [10], 300 mg/dL. `O=C(O)c1cc(-c2cccs2)cc(Cc2cc(-c3cccs3)cc(C(=O)O)c2O)c1O` displayed an IC50 in assay [1] of 27 µM. Same read-out and setting: for `O=C(O)c1cc(S(=O)(=O)O)ccc1O` [SULFOSALICYLIC] the value was over 1000 µM. Turning to `O=C(O)c1cc(-c2ccccc2)cc(Cc2cc(-c3ccccc3)cc(C(=O)O)c2O)c1O`, the Activity turned out to be 0.26 g in the assay with Mus musculus [11]; 28.9 g with Mus musculus [12]; 1.07 g in the assay with Mus musculus [6]; 133 mg/dL in the assay on Mus musculus [7]; 0.14 mEq/L in the assay on Mus musculus [8]; 0.83 g in the assay on Mus musculus [13]. Besides, the figures for the Activity with Mus musculus [9] and in the assay with Mus musculus [10] were 48 mg/dL and 280 mg/dL, respectively. Also, the IC50 in assay [2] is 156 µM; in [3], 86 µM; in [4] it was over 2000 µM; in assay [5] it was 37 µM; in assay [1] it was 19 µM. The values for the Ki in [2], in assay [5] and in assay [1] were 89 µM, 9.7 µM and 6.5 µM, respectively. For the molecule `O=C(O)c1cccc(Cc2ccccc2)c1O`, the midpoint of inhibition in [1], the IC50, lay at 403 µM. The same measure, in the same setting: as for `O=C(O)c1cc(-c2ccccc2)ccc1O`, the figure is 1280 µM; as for `O=Cc1cc(C(=O)O)c(O)c(C2CCCO2)c1` (stereo not drawn), 380 µM. Still for that read-out and setting: for `O=Cc1ccc(O)c(C(=O)O)c1` the value was over 1000 µM; for `O=C(O)c1cc(-c2ccccc2)cc(-c2ccccc2)c1O`, 84 µM; for `O=C(O)c1cc(-c2ccccc2)cc(Br)c1O`, 351 µM.

On to `O=C(O)c1cc(F)cc(Cc2cc(F)cc(C(=O)O)c2O)c1O`, for which, in assay [1], inhibition was half-maximal at 215 µM (IC50). In turn, `O=C(O)c1cc(Br)cc(Cc2ccccc2)c1O` had an IC50 in [1] of 148 µM.

The record behind these values is ChEMBL document CHEMBL1143766, “Mono- and disalicylic acid derivatives: PTP1B inhibitors as potential anti-obesity drugs” (Bioorg Med Chem, 2007).
